Laboratory results published in ChEMBL document CHEMBL4049439, “Synthesis and Characterization of Tetrahydropyran-Based Bacterial Topoisomerase Inhibitors with Antibacterial Activity against Gram-Negative Bacteria” (J Med Chem, 2017).
Converted amounts (≈) assume the structure as drawn.

How the values were obtained:
[1] = Inhibition of wild-type Acinetobacter baumannii DNA topoisomerase-4 mediated supercoiled pBR322 DNA relaxation by ethidium bromide based agarose gel electrophoresis
Acinetobacter baumannii = experiment: Antibacterial activity against fluoroquinolone-resistant Acinetobacter baumannii T6474 by CLSI broth microdilution method; format: functional
[2] = Inhibition of wild-type Acinetobacter baumannii DNA gyrase supercoiling activity using relaxed pBR322 DNA as substrate by ethidium bromide based agarose gel electrophoresis
[3] = Inhibition of wild-type Pseudomonas aeruginosa DNA gyrase supercoiling activity using relaxed pBR322 DNA as substrate by ethidium bromide based agarose gel electrophoresis
[4] = Inhibition of wild-type Pseudomonas aeruginosa DNA topoisomerase-4 mediated supercoiled pBR322 DNA relaxation by ethidium bromide based agarose gel electrophoresis
[5] = Lipophilicity, log D of the compound at pH 7.4; format: physicochemical; conditions: buffer
Escherichia coli [6] = experiment: Antibacterial activity against wild-type Escherichia coli MG1655 by CLSI broth microdilution method; format: functional; conditions: K-12 substr. MG1655
In short: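 MIC (μg/mL) determined on wild-type E. coli MG1655, the parent of isogenic strains with truncated LPS or deleted TolC or AcrAB efflux.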

Escherichia coli [7] = experiment: Antibacterial activity against Escherichia coli MG1655 harboring rfac deletion mutant by CLSI broth microdilution method; format: functional; conditions: K-12 substr. MG1655
In short: (§1)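 MIC (μg/mL) measured against engineered derivatives of E. coli MG1655. ΔrfaC has truncated LPS (raised permeability). ΔtolC lacks the outer-membrane TolC efflux component. ΔacrAB lacks the AcrAB efflux system of the cytoplasmic membrane.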

Escherichia coli [8] = experiment: Ratio of MIC for wild-type Escherichia coli MG1655 to MIC for Escherichia coli MG1655 harboring rfac deletion mutant; format: functional, K-12 substr. MG1655
In short: (§2)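 Fold change in MIC for each MG1655 derivative (ΔacrAB, ΔrfaC, ΔtolC) relative to the MIC measured on wild-type E. coli MG1655, with both MICs in μg/mL.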

Escherichia coli [9] = experiment: Antibacterial activity against Escherichia coli MG1655 harboring tolC deletion mutant by CLSI broth microdilution method; format: functional; conditions: K-12 substr. MG1655; in short: as §1
Escherichia coli [10] = experiment: Ratio of MIC for wild-type Escherichia coli MG1655 to MIC for Escherichia coli MG1655 harboring tolC deletion mutant; format: functional, K-12 substr. MG1655; in short: as §2
Escherichia coli [11] = experiment: Antibacterial activity against Escherichia coli MG1655 harboring AcrAB deletion mutant by CLSI broth microdilution method; format: functional; conditions: K-12 substr. MG1655; in short: as §1
Escherichia coli [12] = experiment: Ratio of MIC for wild-type Escherichia coli MG1655 to MIC for Escherichia coli MG1655 harboring AcrAB deletion mutant; format: functional, K-12 substr. MG1655; in short: as §2
Rattus norvegicus [13] = experiment: Dose normalized AUC in Wistar rat at 1 mg/kg, iv by LC-MS/MS analysis; format: ADME, organism-based; conditions: in vivo
[14] = Fraction unbound in Wistar rat plasma at 1 mg/kg, iv by rapid equilibrium dialysis; format: ADME, organism-based
In short: (§3)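 Rats dosed iv at 10 mg/kg or 1 mg/kg. Dose-normalized AUC (μg·h/(mL·dose)) and its unbound counterpart derived via fraction unbound. Clearance, unbound clearance, Vdss and half-life also derived.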

Rattus norvegicus [15] = experiment: Dose normalized unbound AUC in Wistar rat at 1 mg/kg, iv by LC-MS/MS analysis; format: ADME, organism-based; conditions: in vivo; in short: as §3
[16] = Clearance in Wistar rat at 1 mg/kg, iv by LC-MS/MS analysis; format: ADME, organism-based; conditions: in vivo; in short: as §3
Rattus norvegicus [17] = experiment: Unbound clearance in Wistar rat at 1 mg/kg, iv by LC-MS/MS analysis; format: ADME, organism-based; conditions: in vivo; in short: as §3
[18] = Volume of distribution at steady state in Wistar rat at 1 mg/kg, iv by LC-MS/MS analysis; format: ADME, organism-based; conditions: in vivo, read-out: Vdss
In short: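 Rats received a single intravenous dose of 10 or 1 mg/kg depending on the compound. Clearance, unbound clearance, Vdss, terminal half-life and dose-normalized AUC were derived from plasma exposure, with unbound fraction (fu) reported for this species.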

[19] = Terminal half-life in Wistar rat at 1 mg/kg, iv by LC-MS/MS analysis; format: ADME, organism-based; conditions: in vivo, read-out: beta t1/2 (converted); in short: as §3
[20] = Inhibition of wild-type Escherichia coli DNA topoisomerase-4 mediated supercoiled pBR322 DNA relaxation by ethidium bromide based agarose gel electrophoresis
Staphylococcus aureus = experiment: Antibacterial activity against Staphylococcus aureus ATCC 29213 by CLSI broth microdilution method; format: functional
Escherichia coli [21] = experiment: Antibacterial activity against wild-type Escherichia coli ATCC 25922 by CLSI broth microdilution method; format: functional
Pseudomonas aeruginosa = experiment: Antibacterial activity against Pseudomonas aeruginosa ATCC 27853 by CLSI broth microdilution method; format: functional
[22] = Inhibition of wild-type Escherichia coli DNA gyrase supercoiling activity using relaxed pBR322 DNA as substrate by ethidium bromide based agarose gel electrophoresis
hERG (KCNH2) [23] = molecular target: T1, hERG (KCNH2) (Homo sapiens, UniProt Q12809); experiment: Inhibition of human ERG assessed as reduction of K+ current at 30 uM
T1 sequence (Q12809 whole entry): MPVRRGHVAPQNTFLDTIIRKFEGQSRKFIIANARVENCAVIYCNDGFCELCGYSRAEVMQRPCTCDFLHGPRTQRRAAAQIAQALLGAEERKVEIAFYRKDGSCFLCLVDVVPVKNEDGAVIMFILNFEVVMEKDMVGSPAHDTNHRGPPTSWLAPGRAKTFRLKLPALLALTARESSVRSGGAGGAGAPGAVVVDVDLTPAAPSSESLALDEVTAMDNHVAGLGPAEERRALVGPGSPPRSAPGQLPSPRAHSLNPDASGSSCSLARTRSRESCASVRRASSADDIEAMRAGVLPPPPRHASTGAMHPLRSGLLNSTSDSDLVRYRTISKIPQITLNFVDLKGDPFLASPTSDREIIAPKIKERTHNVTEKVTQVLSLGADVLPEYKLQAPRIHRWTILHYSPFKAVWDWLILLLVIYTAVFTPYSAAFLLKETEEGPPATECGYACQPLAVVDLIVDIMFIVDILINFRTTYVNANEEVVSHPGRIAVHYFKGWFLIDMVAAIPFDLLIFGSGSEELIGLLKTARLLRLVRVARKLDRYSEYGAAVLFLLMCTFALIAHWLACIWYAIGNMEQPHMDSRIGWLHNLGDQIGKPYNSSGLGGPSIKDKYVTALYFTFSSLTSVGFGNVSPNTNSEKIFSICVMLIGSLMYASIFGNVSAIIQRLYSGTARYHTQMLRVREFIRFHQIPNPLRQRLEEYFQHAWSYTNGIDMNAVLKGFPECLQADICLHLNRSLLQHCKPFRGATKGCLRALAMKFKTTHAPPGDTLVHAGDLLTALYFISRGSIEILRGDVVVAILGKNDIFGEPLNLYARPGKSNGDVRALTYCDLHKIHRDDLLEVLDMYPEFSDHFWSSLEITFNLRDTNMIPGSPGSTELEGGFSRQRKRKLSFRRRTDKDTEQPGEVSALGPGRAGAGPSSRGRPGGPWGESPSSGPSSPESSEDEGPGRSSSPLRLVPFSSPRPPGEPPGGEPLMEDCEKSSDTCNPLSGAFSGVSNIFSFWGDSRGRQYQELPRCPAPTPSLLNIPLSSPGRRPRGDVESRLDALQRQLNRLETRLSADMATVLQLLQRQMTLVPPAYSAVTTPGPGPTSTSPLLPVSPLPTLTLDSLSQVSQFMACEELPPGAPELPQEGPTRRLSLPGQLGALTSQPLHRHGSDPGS
In short: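 hERG K+ channel current reduction measured at 30 μM compound concentration.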

[24] = molecular target: Voltage-gated inwardly rectifying potassium channel KCNH2 (Homo sapiens, UniProt Q12809); experiment: (§4) Inhibition of human ERG assessed as reduction of K+ current
Chain of Voltage-gated inwardly rectifying potassium channel KCNH2 (Q12809 whole entry): as above

hERG (KCNH2) [25] = molecular target: T1, hERG (KCNH2); experiment: as §4; conditions: human
[26] = Cardiotoxicity against human induced pluripotent stem cell-derived cardiomyocytes assessed as free drug concentration causing inhibition of spontaneous rhythm after 5 to 60 mins by Fluo-4 dye based fluorescence assay; format: toxicity; conditions: cardiac muscle cell
In short: (§5)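 Spontaneous beating rhythm of human iPSC-derived cardiomyocytes monitored. Reported value is the lowest active concentration, free or total. Free/total conversion corrected for 20% serum in the test solution.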

[27] = Cardiotoxicity against human induced pluripotent stem cell-derived cardiomyocytes assessed as total drug concentration causing effect on spontaneous rhythm after 5 to 60 mins by Fluo-4 dye based fluorescence assay; format: toxicity; conditions: cardiac muscle cell; in short: as §5
Cavia porcellus [28] = experiment: (§6) Cardiotoxicity in Dunkin-Hartley guinea pig assessed as free plasma concentration causing effect on QT interval administered as iv at 3 mg/kg for first 20 mins of infusion followed by 10 mg/kg for second 20 mins of infusion followed by 30 mg/kg for third 20 mins of infusion by LC-MS/MS analysis; format: toxicity, organism-based; conditions: in vivo
In short: (§7)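 Anesthetized guinea pigs received 3, 10 and 30 mg/kg iv over three consecutive 20 min periods. MAP, HR and ECG intervals (PR, QRS, RR, QT) recorded continuously. Blood drawn at the end of each period for drug levels. Value is the lowest plasma concentration differing from vehicle-treated animals. Free level uses unbound fraction from rapid equilibrium dialysis of guinea pig plasma.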

Cavia porcellus [29] = experiment: Cardiotoxicity in Dunkin-Hartley guinea pig assessed as free plasma concentration causing effect on heart rate administered as iv at 3 mg/kg for first 20 mins of infusion followed by 10 mg/kg for second 20 mins of infusion followed by 30 mg/kg for third 20 mins of infusion by LC-MS/MS analysis; format: toxicity, organism-based; conditions: in vivo; in short: as §7
Cavia porcellus [30] = experiment: as §6, with “mean arterial pressure” for “QT interval”; format: toxicity, organism-based; conditions: in vivo; in short: as §7
Cavia porcellus [31] = experiment: Cardiotoxicity in Dunkin-Hartley guinea pig assessed as free plasma concentration causing effect on QRS interval administered as iv at 3 mg/kg for first 20 mins of infusion followed by 10 mg/kg for second 20 mins of infusion followed by 30 mg/kg for third 20 mins of infusion by LC-MS/MS analysis; format: toxicity, organism-based; conditions: in vivo; in short: as §7
Cavia porcellus [32] = experiment: Cardiotoxicity in Dunkin-Hartley guinea pig assessed as free plasma concentration causing effect on PR interval administered as iv at 3 mg/kg for first 20 mins of infusion followed by 10 mg/kg for second 20 mins of infusion followed by 30 mg/kg for third 20 mins of infusion by LC-MS/MS analysis; format: toxicity, organism-based; conditions: in vivo; in short: as §7
[33] = Fraction unbound in Dunkin-Hartley guinea pig plasma administered as iv at 3 mg/kg for first 20 mins of infusion followed by 10 mg/kg for second 20 mins of infusion followed by 30 mg/kg for third 20 mins of infusion by rapid equilibrium dialysis; format: ADME, organism-based, Cavia porcellus

| Compound | IC50 [1] [nM] | MIC (Acinetobacter baumannii) [µg/mL] | IC50 [2] [nM] | IC50 [3] [nM] | IC50 [4] [nM] | logD [5] | AUC/dose (Rattus norvegicus [13]) [ng·h/mL] | fraction unbound [14] | fAUC/dose (Rattus norvegicus [15]) [µg·h/mL] | clearance [16] [mL/min/kg] | CL free (Rattus norvegicus [17]) [mL/min/kg] | Vd [18] [L/kg] | half-life [19] [h] | further results |
| --- | --- | --- | --- | --- | --- | --- | --- | --- | --- | --- | --- | --- | --- | --- |
| COc1ccc2ncc(F)c(C[C@H](O)[C@@H]3CC[C@@H](NCc4ccc5c(n4)NC(=O)CO5)CO3)c2n1 | 125 | 0.125 (≈ 0.259 µM) | 125 | 125 | 125 | 2 | 457 | 0.086 | 39 | 37 | 430 | 2.5 | 1.3 | MIC (Escherichia coli [6]): 0.5 µg/mL (≈ 1.03 µM); MIC (Escherichia coli [7]): 0.031 µg/mL (≈ 0.0641 µM); Ratio (Escherichia coli [8]): 16; MIC (Escherichia coli [9]): 0.004 µg/mL (≈ 0.00827 µM); Ratio (Escherichia coli [10]): 100; MIC (Escherichia coli [11]): 0.004 µg/mL (≈ 0.00827 µM); Ratio (Escherichia coli [12]): 100 |
| COc1ccc2ccc(=O)n(C[C@H](O)[C@@H]3CC[C@@H](NCc4ccc5c(n4)NC(=O)CO5)CO3)c2n1 | 125 | ≤ 0.03 | 125 | 125 | 30 | 2 | 378 | 0.167 | 63 | 44 | 263 | 2.5 | 1 | IC50 [20]: 30 nM; MIC (Staphylococcus aureus): ≤ 0.03 µg/mL; MIC (Escherichia coli [21]): 0.5 µg/mL (≈ 1.04 µM); MIC (Pseudomonas aeruginosa): 8 µg/mL (≈ 16.6 µM); IC50 [22]: 125 nM; inhibition at 30 µM (hERG (KCNH2) [23]): 71%; IC50 [24]: 15000 nM; IC20 (hERG (KCNH2) [25]): 3700 nM; Drug uptake(free) [26]: 0.86 µM; Drug uptake [27]: 1.4 µM; Cp(f) (Cavia porcellus [28]): 1.5 µM; Cp(f) (Cavia porcellus [29]): 6 µM; Cp(f) (Cavia porcellus [30]): 21 µM; Cp(f) (Cavia porcellus [31]): 21 µM; Cp(f) (Cavia porcellus [32]): > 21 µM; fraction unbound at 20 min [33]: 0.43 |
